Measured values from ChEMBL document CHEMBL5335790, “Design, synthesis and biological evaluation of novel 2,4-thiazolidinedione derivatives able to target the human BAG3 protein” (Eur J Med Chem, 2023).

Legend:
Assay type in all cases: functional
[1] = tested on: RS4-11; test: Antiproliferative activity against human RS4-11 cells assessed as cell growth inhibition incubated for 72 hrs by resazurin dye based analysis
Outline: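 Cells seeded at 2000/well, treated 24 h later with compounds in a 6-point 2-fold dose series, duplicate wells, two independent experiments. After 72 h, resazurin was added at 44 µM final for 3 h at 37 °C and fluorescence was read at 590 nm. Viability was normalized to 1 µM bortezomib (positive) and 0.5% DMSO (negative) controls. GI50 is the mean ± SEM of dose-response curves.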

[2] = tested on: HD-MB03; test: Sensitization of chemotherapy induced cytotoxicity against human HD-MB03 cells assessed as inhibition of cell growth at 1.25 uM incubated for 72 hrs in presence of 0.5 unit of vincristine, etoposide, cisplatin, cyclophosphamide by resazurin dye based analysis (reference value: 83.74+/- 0.54%)
[3] = tested on: HD-MB03; test: Sensitization of chemotherapy induced cytotoxicity against human HD-MB03 cells assessed as inhibition of cell growth at 1.25 uM incubated for 72 hrs in presence of 2 unit of vincristine, etoposide, cisplatin, cyclophosphamide by resazurin dye based analysis (reference value: 97.7 +/- 1.3%)
[4] = tested on: HD-MB03; test: Sensitization of chemotherapy induced cytotoxicity against human HD-MB03 cells assessed as inhibition of cell growth at 2.5 uM incubated for 72 hrs in presence of 2 unit of vincristine, etoposide, cisplatin, cyclophosphamide by resazurin dye based analysis (reference value: 97.7 +/- 1.3%)
[5] = tested on: HD-MB03; test: Sensitization of chemotherapy induced cytotoxicity against human HD-MB03 cells assessed as inhibition of cell growth at 5 uM incubated for 72 hrs in presence of 0.25 unit of vincristine, etoposide, cisplatin, cyclophosphamide by resazurin dye based analysis (reference value: 73.44 +/- 0.92%)
[6] = tested on: HD-MB03; test: Sensitization of chemotherapy induced cytotoxicity against human HD-MB03 cells assessed as inhibition of cell growth at 5 uM incubated for 72 hrs in presence of 1 unit of vincristine, etoposide, cisplatin, cyclophosphamide by resazurin dye based analysis (reference value: 91.53 +/- 1.15%)
[7] = tested on: HD-MB03; test: Sensitization of chemotherapy induced cytotoxicity against human HD-MB03 cells assessed as inhibition of cell growth at 20 uM incubated for 72 hrs in presence of 0.12 unit of vincristine, etoposide, cisplatin, cyclophosphamide by resazurin dye based analysis (reference value: 51.43 +/- 1.17%)
[8] = tested on: HD-MB03; test: Cytotoxicity against human HD-MB03 cells assessed as inhibition of cell growth at 2.5 uM incubated for 72 hrs by resazurin dye based analysis relative to control
Outline: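 Resazurin viability in HD-MB03 cells, 2000/well, single-agent arm of the 6x6 matrix. Inhibitor was added 24 h after seeding, in a 6-point 2-fold series, duplicates, two independent experiments. After 72 h exposure, resazurin was added at 44 µM final for 3 h at 37 °C and fluorescence read at 590 nm. Viability normalized to 1 µM bortezomib and 0.5% DMSO controls.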

Compound: CC(C(=O)N1CCOCC1)N1C(=O)S/C(=C\c2cccc(O)c2O)C1=O (racemic)
- GI50 [1]: 6.7 µM
- inhibition at 1.25 µM [2]: 82.7%
- inhibition at 1.25 µM [3]: 96.6%
- inhibition at 2.5 µM [4]: 95.4%
- inhibition at 5 µM [5]: 76.7%
- inhibition at 5 µM [6]: 92%
- inhibition at 20 µM [7]: 75%
- inhibition at 2.5 µM [8]: -8.3%
